The target in one assay is D(1A) dopamine receptor (Homo sapiens, UniProt P21728). The assay can be described thus: Displacement of [3H]-SCH-23390 from human dopamine D1 receptor expressed in HEK293 cells after 30 mins by scintillation counting. Type of assay: cell-based. On the technique in general: Loss of bound radioactivity is the signal in a displacement assay; it reports binding, not function.

Assay [1] in a line: Displacement of [3H]-N-methylspiperone from dopamine D2 like receptor in pig striatal homogenates after 30 mins by scintillation counting. In kind it is tissue-based, Sus scrofa.
Assay [2] is described as follows: Displacement of [3H]-SCH-23390 from dopamine D1 like receptor in pig striatal homogenates after 30 mins by scintillation counting. In kind it is tissue-based, Sus scrofa.
The target of assay [3] is T1, D(3) dopamine receptor (Homo sapiens, UniProt P35462). Description: Displacement of [3H]-N-methylspiperone from human dopamine D3 receptor expressed in HEK293 cells after 30 mins by scintillation counting. In kind it is cell-based.
Another assay concerns the target D(2) dopamine receptor (Homo sapiens, UniProt P14416). Description: Displacement of [3H]-N-methylspiperone from human dopamine D2long receptor expressed in HEK293 cells after 30 mins by scintillation counting. Type of assay: cell-based.
The species entered for the next assay is Sus scrofa. The assay can be described thus: Selectivity ratio of Ki for dopamine D2 like receptor in pig striatal homogenates to Ki for dopamine D1 like receptor in pig striatal homogenates. Type of assay: tissue-based. The method, boiled down: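 Porcine striatal homogenate in 50 mM HEPES, 4 mM MgCl2, pH 7.4. […] D2-like sites labelled with 0.2–0.4 nM [3H]N-methylspiperone plus 50 nM ketanserin to block 5-HT2A. Nonspecific binding with 5 µM (+)-butaclamol. 30 min at 37 °C, filtration, scintillation counting. Ki by Cheng-Prusoff from IC50. At least three experiments.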

The species named for assay [4] is Homo sapiens. The assay can be described thus: Selectivity ratio of Ki for human dopamine D3 receptor to Ki for human dopamine D2long receptor. The method, boiled down: (§1)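 Membranes from HEK293 cells transiently expressing human receptors: D1 at ~2840 fmol/mg, D2Long at ~2500 fmol/mg, D3 at ~1980 fmol/mg. Buffer 50 mM Tris, 4 mM MgCl2, pH 7.4. […] 5 µM (+)-butaclamol for nonspecific binding. 30 min at 37 °C, filtration, scintillation.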

For assay [5], the target named is T1, D(3) dopamine receptor. The assay can be described thus: Agonist activity at dopamine D3 receptor in human U2OS-D3 cells assessed as EA-tagged beta-arrestin translocation after 1.5 hrs by luminescence based beta-galactosidase assay relative to dopamine. Type of assay: functional, cell-based.
For assay [6], the species on record is Homo sapiens. The assay can be described thus: Selectivity ratio of Ki for human dopamine D3 receptor to Ki for human dopamine D1 receptor. The method, boiled down:
as §1

SMILES strings stand for the structures.

In general, Ki refers to a dissociation constant, usually derived from enzyme kinetics or from competition with a known ligand. Low readings indicate higher affinity, high ones lower affinity. As usually defined, the Emax is the maximal effect, on the per cent scale that the assay sets.

Chain of D(1A) dopamine receptor (P21728 whole entry): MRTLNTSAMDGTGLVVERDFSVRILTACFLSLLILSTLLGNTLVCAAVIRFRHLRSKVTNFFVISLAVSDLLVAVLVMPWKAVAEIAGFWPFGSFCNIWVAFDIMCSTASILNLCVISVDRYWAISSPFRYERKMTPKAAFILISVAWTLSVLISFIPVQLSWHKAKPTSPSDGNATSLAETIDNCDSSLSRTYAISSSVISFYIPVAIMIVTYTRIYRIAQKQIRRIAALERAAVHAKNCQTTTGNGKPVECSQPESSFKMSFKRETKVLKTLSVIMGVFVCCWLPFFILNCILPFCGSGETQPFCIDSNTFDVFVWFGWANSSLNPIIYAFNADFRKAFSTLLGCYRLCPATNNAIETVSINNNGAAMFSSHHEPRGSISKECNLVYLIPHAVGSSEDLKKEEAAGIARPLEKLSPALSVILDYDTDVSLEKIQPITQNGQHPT
T1 sequence (P35462 whole entry): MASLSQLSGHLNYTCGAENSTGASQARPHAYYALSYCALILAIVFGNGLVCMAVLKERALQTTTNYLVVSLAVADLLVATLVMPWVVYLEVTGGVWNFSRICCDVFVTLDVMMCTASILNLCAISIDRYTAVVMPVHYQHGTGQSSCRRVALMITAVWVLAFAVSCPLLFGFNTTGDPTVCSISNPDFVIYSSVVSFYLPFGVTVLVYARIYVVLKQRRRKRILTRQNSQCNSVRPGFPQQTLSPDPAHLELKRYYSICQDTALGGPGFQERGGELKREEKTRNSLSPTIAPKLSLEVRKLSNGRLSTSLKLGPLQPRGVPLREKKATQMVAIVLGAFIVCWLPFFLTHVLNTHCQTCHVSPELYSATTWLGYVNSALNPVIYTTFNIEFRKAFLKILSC
Chain of D(2) dopamine receptor (P14416 whole entry): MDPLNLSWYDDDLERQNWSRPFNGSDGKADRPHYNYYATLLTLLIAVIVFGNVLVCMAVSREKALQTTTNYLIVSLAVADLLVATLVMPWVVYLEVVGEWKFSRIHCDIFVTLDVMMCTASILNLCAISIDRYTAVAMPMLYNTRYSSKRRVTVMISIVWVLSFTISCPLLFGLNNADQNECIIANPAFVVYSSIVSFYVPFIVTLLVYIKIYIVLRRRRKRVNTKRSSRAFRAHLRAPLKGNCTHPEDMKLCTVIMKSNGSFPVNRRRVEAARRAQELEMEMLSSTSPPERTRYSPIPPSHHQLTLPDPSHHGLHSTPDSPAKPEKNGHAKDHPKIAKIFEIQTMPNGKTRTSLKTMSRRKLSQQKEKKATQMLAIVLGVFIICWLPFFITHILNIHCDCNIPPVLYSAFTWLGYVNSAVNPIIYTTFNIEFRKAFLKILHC

Take `Oc1ccc2c(c1O)C[C@@H](c1ccccc1)[C@@H]1CCNC[C@@H]21`: the Ki on D(1A) dopamine receptor was 47 nM; in [1], 180 nM; in assay [2], 8.2 nM; on D(3) dopamine receptor [3], 210 nM.

`CN1CCc2cc(Cl)c(O)cc2[C@@H](c2ccccc2)C1.O=C(O)/C(O)=C(/O)C(=O)O`: in assay [2], the affinity corresponds to a Ki of 0.31 nM.

On to `Oc1ccc([C@H]2CN[C@@H]3CCc4cc(O)c(O)cc4[C@H]3C2)cc1` (racemic), for which the Ki on D(2) dopamine receptor is 490 nM; on D(1A) dopamine receptor, 550 nM; in assay [1], 14 nM; in [2] it was 490 nM; on D(3) dopamine receptor [3], 50 nM. Also, the figures for the Ratio Ki in the assay listed under Sus scrofa and in the assay listed under Homo sapiens [4] were 34 and 10, respectively.

For the molecule `Oc1cccc([C@H]2CN[C@@H]3CCc4cc(O)c(O)cc4[C@H]3C2)c1` (racemic), the Ki was 29 nM in [1] and 580 nM in assay [2]. In addition, in the assay filed under Sus scrofa, the Ratio Ki is 20.

Consider `Cc1ccc([C@H]2CN[C@@H]3CCc4cc(O)c(O)cc4[C@H]3C2)cc1` (racemic), for which the Ki in [1] is 56 nM; in [2], 810 nM. Also, in the assay filed under Sus scrofa, the Ratio Ki turned out to be 14.

Consider `Oc1cc2c(cc1O)[C@H]1C[C@@H](c3ccc(C(F)(F)F)cc3)CN[C@@H]1CC2` (racemic), for which the Ki in assay [1] was found to be 150 nM; in [2] it was 2370 nM. Further, in the assay listed under Sus scrofa, the Ratio Ki is 16.

For `Oc1cc2c(cc1O)[C@H]1C[C@@H](c3ccccc3)CN[C@@H]1CC2` (racemic), the Ki in assay [1] was found to be 30 nM; in assay [2] it was 930 nM. Moreover, the Ratio Ki in the assay listed under Sus scrofa was determined as 31.

As to `CCCN1C[C@H](c2ccc(O)cc2)C[C@@H]2c3cc(O)c(O)cc3CC[C@H]21` (relative stereo), the results for the Ki (at D(1A) dopamine receptor; in [1]; in [2]) were 921 nM, 10 nM and 630 nM, respectively. In addition, the Emax on D(3) dopamine receptor [5] is 103%. Further, the Ratio Ki was 840 in the assay listed under Homo sapiens [6], 61 in the assay listed under Sus scrofa and 145 in the assay filed under Homo sapiens [4].

`Oc1cc2c(cc1O)[C@H]1c3ccccc3CN[C@@H]1CC2` (relative stereo) [DIHYDREXIDINE] returned a Ki in assay [1] of 200 nM.
